Key:
[1] = Chemical stability of the compound in MEM cell culture medium after 7 days by HPLC analysis; type: physicochemical; conditions: read-out: Stability
Summary of the method: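 Compound incubated in MEM culture medium at 37 °C for 7 days, then analysed by HPLC on RX-C8 (5 μm) column with MeOH–water 90:10 (0.1% TFA), diode-array detection. Expressed as % of incubated compound recovered.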

A549 = assay: Growth inhibition in apoptosis-resistant human A549 after 3 days by MTT assay; type: functional; conditions: A549, 72 h
Summary of the method: (§1)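 Cells grown in RPMI with 10% heat-inactivated FCS, 4 mM glutamine, gentamicin and penicillin–streptomycin. Drug exposure 3 days, growth read by MTT colorimetric assay. Nine concentrations from 0.01 to 100 μM in semilog steps, six replicates each; IC50 derived per cell line.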

SK-MEL-28 = assay: Growth inhibition in apoptosis-resistant human SK-MEL-28 after 3 days by MTT assay; type: functional; conditions: SK-MEL-28, 72 h; summary of the method: as §1
T98G = assay: Growth inhibition in apoptosis-resistant human T98G after 3 days by MTT assay; type: functional; conditions: 72 h; summary of the method: as §1
[2] = Growth inhibition in apoptosis-resistant human U373 after 3 days by MTT assay; type: functional, U-373MG ATCC; conditions: U373 MG, 72 h; summary of the method: as §1
Hs 683 = assay: Growth inhibition in apoptosis-sensitive human Hs683 after 3 days by MTT assay; type: functional; conditions: Hs 683, 72 h; summary of the method: as §1
PC-3 = assay: Growth inhibition in apoptosis-sensitive human PC3 after 3 days by MTT assay; type: functional; conditions: PC-3, 72 h; summary of the method: as §1
MCF7 = assay: Growth inhibition in apoptosis-sensitive human MCF7 after 3 days by MTT assay; type: functional; conditions: MCF7, 72 h; summary of the method: as §1
B16-F10 = assay: Growth inhibition in mouse B16F10 after 3 days by MTT assay; type: functional; conditions: B16-F10, 72 h; summary of the method: as §1

| Structure (SMILES) | remaining at 168 h [1] [%] | GI50 (A549) [µM] | GI50 (SK-MEL-28) [µM] | GI50 (PC-3) [µM] | GI50 (MCF7) [µM] | GI50 (B16-F10) [µM] | GI50 (T98G) [µM] | GI50 [2] [µM] | GI50 (Hs 683) [µM] |
| --- | --- | --- | --- | --- | --- | --- | --- | --- | --- |
| CC1(C)[C@@H](O)CC[C@]2(C)[C@H]3C(=O)C=C4[C@@H]5C[C@@](C)(C(=O)NCCNC(=O)c6ccc(C(F)(F)F)cc6)CC[C@]5(C)CC[C@@]4(C)[C@]3(C)CC[C@@H]12 | 95 | 47 | 49 | 53 | 28 | 36 | 62 | 55 | 38 |
| CC(C)(C)OC(=O)NCCNC(=O)[C@@]1(C)CC[C@]2(C)CC[C@]3(C)C(=CC(=O)[C@@H]4[C@@]5(C)CC[C@H](O)C(C)(C)[C@@H]5CC[C@]43C)[C@@H]2C1 | 93 | 43 | 60 | 41 | 37 | 48 | 73 | 57 | 63 |
| CC1(C)[C@@H](O)CC[C@]2(C)[C@H]3C(=O)C=C4[C@@H]5C[C@@](C)(C(=O)NCCNC(=O)c6ccc(C#N)cc6)CC[C@]5(C)CC[C@@]4(C)[C@]3(C)CC[C@@H]12 | 92 | 68 | 35 | 72 | 27 | 31 | 77 | 76 | 67 |
| COc1cccc(C(=O)NCCNC(=O)[C@@]2(C)CC[C@]3(C)CC[C@]4(C)C(=CC(=O)[C@@H]5[C@@]6(C)CC[C@H](O)C(C)(C)[C@@H]6CC[C@]54C)[C@@H]3C2)c1 | 99 | 63 | 42 | 72 | 46 | 31 | 77 | 75 | 58 |
| CSCCCNC(=S)NCCNC(=O)[C@@]1(C)CC[C@]2(C)CC[C@]3(C)C(=CC(=O)[C@@H]4[C@@]5(C)CC[C@H](O)C(C)(C)[C@@H]5CC[C@]43C)[C@@H]2C1 | 93 | 38 | 33 | 39 | 30 | 33 | 35 | 35 | 36 |

Continued, in another order:

| remaining at 168 h [1] [%] | GI50 (A549) [µM] | GI50 (SK-MEL-28) [µM] | GI50 (PC-3) [µM] | GI50 (MCF7) [µM] | GI50 (B16-F10) [µM] | Structure (SMILES) | GI50 (T98G) [µM] | GI50 [2] [µM] | GI50 (Hs 683) [µM] |
| --- | --- | --- | --- | --- | --- | --- | --- | --- | --- |
| 99 | 29 | 65 | 46 | 42 | 41 | CCOC(=O)CCNC(=O)NCCNC(=O)[C@@]1(C)CC[C@]2(C)CC[C@]3(C)C(=CC(=O)[C@@H]4[C@@]5(C)CC[C@H](O)C(C)(C)[C@@H]5CC[C@]43C)[C@@H]2C1 | 71 | 42 | 42 |
| 91 | 37 | > 100 | 34 | 36 | 31 | COc1ccc(CCNC(=O)[C@@]2(C)CC[C@]3(C)CC[C@]4(C)C(=CC(=O)[C@@H]5[C@@]6(C)CC[C@H](O)C(C)(C)[C@@H]6CC[C@]54C)[C@@H]3C2)cc1 | 68 | 49 | 61 |
| 96 | 29 | 49 | 32 | 28 | 31 | CC1(C)[C@@H](O)CC[C@]2(C)[C@H]3C(=O)C=C4[C@@H]5C[C@@](C)(C(=O)NCCNC(=O)Nc6ccccc6)CC[C@]5(C)CC[C@@]4(C)[C@]3(C)CC[C@@H]12 | 30 | 30 | 28 |
| 98 | 28 | 37 | 30 | 25 | 28 | CC1(C)[C@@H](O)CC[C@]2(C)[C@H]3C(=O)C=C4[C@@H]5C[C@@](C)(C(=O)NCCNC(=O)c6ccc(F)cc6)CC[C@]5(C)CC[C@@]4(C)[C@]3(C)CC[C@@H]12 | 35 | 29 | 31 |

Source: ChEMBL document CHEMBL1833790, “N-(2-{3-[3,5-bis(trifluoromethyl)phenyl]ureido}ethyl)-glycyrrhetinamide (6b): a novel anticancer glycyrrhetinic acid derivative that targets the proteasome and displays anti-kinase activity” (J Med Chem, 2011)
